# In ChEMBL document CHEMBL1138152, “Design and synthesis of novel hydrazide-linked bifunctional peptides as delta/mu opioid receptor agonists and CCK-1/CCK-2 receptor antagonists” (J Med Chem, 2006):
# What was measured:
# [1] = target: T1, Cholecystokinin receptor (Homo sapiens) (UniProt P32239+P32238); test: Antagonist activity at CCK receptor by inhibition of CCK8-induced muscle contraction in unstimulated GPI/LMMP at 1 uM; assay type: functional; details: Cavia porcellus, filed as partial agonist, target entry is the homologue from another species
# T1 sequence (P32238 whole entry, looked up): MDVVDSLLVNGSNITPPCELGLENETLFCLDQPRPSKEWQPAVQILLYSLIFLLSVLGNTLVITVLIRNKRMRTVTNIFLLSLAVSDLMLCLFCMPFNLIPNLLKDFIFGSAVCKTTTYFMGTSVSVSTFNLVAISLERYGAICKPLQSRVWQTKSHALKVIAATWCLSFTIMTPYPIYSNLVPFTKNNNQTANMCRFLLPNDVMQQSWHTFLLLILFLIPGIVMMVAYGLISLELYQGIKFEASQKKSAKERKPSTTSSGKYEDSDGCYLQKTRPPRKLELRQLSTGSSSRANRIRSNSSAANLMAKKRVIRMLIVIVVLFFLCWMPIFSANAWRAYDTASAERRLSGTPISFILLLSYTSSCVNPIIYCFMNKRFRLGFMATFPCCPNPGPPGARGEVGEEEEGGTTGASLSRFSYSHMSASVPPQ
# T1 sequence (P32239 whole entry, looked up): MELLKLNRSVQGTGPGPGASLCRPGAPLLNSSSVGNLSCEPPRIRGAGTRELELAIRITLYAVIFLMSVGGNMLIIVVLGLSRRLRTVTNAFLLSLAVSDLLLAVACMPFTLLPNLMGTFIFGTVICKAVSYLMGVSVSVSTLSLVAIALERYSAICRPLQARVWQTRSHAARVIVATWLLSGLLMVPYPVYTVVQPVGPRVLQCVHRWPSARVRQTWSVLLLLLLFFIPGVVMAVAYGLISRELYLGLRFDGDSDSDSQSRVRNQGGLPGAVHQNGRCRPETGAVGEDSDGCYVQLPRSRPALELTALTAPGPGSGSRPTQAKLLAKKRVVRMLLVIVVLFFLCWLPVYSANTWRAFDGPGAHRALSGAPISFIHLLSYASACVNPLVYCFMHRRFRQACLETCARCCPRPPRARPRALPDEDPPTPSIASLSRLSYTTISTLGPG
# [2] = target: Mu-type opioid receptor (Rattus norvegicus) (UniProt P33535); test: Inhibition of [35S]GTP-gamma-S binding to rat mu opioid receptor expressed in CHO cells; assay type: functional, cell-based
# Mu-type opioid receptor (Rattus norvegicus), sequence (P33535 whole entry): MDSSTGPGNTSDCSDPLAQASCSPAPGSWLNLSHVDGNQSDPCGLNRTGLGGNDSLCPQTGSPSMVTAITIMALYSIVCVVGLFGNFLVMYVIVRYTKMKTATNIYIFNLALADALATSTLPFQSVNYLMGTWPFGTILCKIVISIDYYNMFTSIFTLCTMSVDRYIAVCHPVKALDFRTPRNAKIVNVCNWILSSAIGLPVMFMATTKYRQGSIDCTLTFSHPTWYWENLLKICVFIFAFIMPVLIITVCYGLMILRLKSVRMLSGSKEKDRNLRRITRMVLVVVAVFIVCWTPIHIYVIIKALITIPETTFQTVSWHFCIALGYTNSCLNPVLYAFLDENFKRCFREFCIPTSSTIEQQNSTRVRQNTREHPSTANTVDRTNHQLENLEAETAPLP
# In short: (§1)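 CHO-expressed receptor membranes (10 µg) in 50 mM HEPES pH 7.4 with EDTA, 5 mM MgCl2, 30 µM GDP, DTT, 100 mM NaCl, PMSF, BSA and 0.1 nM [35S]GTPγS. Test drug at various concentrations, duplicate or triplicate, 90 min at 30 °C. Nonspecific binding with 10 µM GTPγS.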
# [3] = target: T1, Cholecystokinin receptor (Homo sapiens); test: Agonist activity at CCK receptor of guinea pig ileum at 1 uM; assay type: functional, tissue-based; details: Cavia porcellus, target entry is the homologue from another species
# In short: (§2)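 Guinea pig ileum LMMP strips (male Hartley), 20-mL baths, 1 g tension, oxygenated Krebs bicarbonate buffer, 37 °C. Tissue first challenged with 67 mM KCl to set maximal contraction. Test compound added to the bath; agonist activity taken as contraction height as a percentage of the maximal KCl contraction (A50).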
# [4] = target: Delta-type opioid receptor (Homo sapiens, UniProt P41143); test: Inhibition of [35S]GTP-gamma-S binding to human delta opioid receptor expressed in CHO cells; assay type: functional, cell-based; in short: as §1
# Delta-type opioid receptor (Homo sapiens, UniProt P41143), sequence (P41143 whole entry): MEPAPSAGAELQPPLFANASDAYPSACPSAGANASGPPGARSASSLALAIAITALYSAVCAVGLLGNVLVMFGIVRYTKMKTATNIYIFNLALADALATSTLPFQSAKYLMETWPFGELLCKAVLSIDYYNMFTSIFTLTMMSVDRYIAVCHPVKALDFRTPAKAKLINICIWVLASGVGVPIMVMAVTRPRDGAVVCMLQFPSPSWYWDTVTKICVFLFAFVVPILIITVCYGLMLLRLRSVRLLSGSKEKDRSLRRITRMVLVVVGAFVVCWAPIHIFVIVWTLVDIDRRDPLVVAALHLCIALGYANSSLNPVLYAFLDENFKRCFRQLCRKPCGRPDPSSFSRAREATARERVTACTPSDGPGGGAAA
# [5] = target: T1, Cholecystokinin receptor (Homo sapiens); test: Agonist activity at CCK receptor of guinea pig ileum at 300 nM; assay type: functional, tissue-based; details: Cavia porcellus, target entry is the homologue from another species; in short: as §2
# Mu-type opioid receptor = Mu-type opioid receptor (Cavia porcellus, UniProt P97266); test: Agonist activity at mu opioid receptor by inhibition of muscle contraction in electrically stimulated isolated guinea pig ileum; assay type: functional, tissue-based
# Mu-type opioid receptor, sequence (P97266 whole entry): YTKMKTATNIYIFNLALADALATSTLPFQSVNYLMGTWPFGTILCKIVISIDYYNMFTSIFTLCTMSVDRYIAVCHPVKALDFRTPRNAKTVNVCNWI
# In short: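 Longitudinal muscle–myenteric plexus strips from male Hartley guinea pig ileum, 1 g tension, oxygenated Krebs at 37 °C, 15 min equilibration. Stimulated at 0.1 Hz, 0.4 ms, supramaximal voltage. Integrity checked with PL-017 (10 nM). Compound added until maximal inhibition. Inhibition taken as contraction height 1 min before versus 3 min after dosing. IC50 from Hill-equation fit.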
# [6] = target: Delta-type opioid receptor (Mus musculus, UniProt P32300); test: Agonist activity at delta opioid receptor by inhibition of muscle contraction in electrically stimulated isolated mouse vas deferens; assay type: functional, tissue-based
# Delta-type opioid receptor (Mus musculus, UniProt P32300), sequence (P32300 whole entry): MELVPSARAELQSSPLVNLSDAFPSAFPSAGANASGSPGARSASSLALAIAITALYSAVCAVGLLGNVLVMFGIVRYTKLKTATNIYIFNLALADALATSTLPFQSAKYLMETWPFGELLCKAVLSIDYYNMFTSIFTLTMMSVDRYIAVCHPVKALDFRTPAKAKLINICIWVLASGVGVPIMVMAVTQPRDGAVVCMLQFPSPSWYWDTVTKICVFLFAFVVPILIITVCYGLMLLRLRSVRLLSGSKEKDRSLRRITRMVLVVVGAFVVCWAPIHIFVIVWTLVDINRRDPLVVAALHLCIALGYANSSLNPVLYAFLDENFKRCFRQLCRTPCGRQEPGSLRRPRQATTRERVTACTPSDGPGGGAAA
# In short: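 Male ICR mouse vasa deferentia in 20-mL baths, 0.5 g tension, oxygenated Mg-free Krebs at 37 °C; field stimulation 0.1 Hz, 2.0 ms single pulses, supramaximal voltage. Tissue integrity checked with DPDPE (10 nM). Compound added cumulatively until maximal inhibition. Inhibition taken as mean contraction height for 1 min before dosing versus height 3 min after. IC50 from Hill-equation fit by nonlinear least squares.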
# [7] = target: T1, Cholecystokinin receptor (Homo sapiens); test: Antagonist activity at CCK receptor by inhibition of CCK8-induced muscle contraction in unstimulated GPI/LMMP; assay type: functional; details: Cavia porcellus; target entry is the homologue from another species
# In short: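 Male Hartley guinea pig ileum LMMP strips, 1 g tension, oxygenated Krebs bicarbonate buffer, 37 °C; 67 mM KCl sets maximal contractility. Initial noncumulative CCK-8 dose-response curve built. Test compound added without electrical stimulation; 3 min later the CCK-8 curve was rebuilt at an antagonist dose giving about a 3-fold rightward shift. Ke is the antagonist concentration halving CCK-8 activity.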
# [8] = Selectivity for human delta opioid receptor over rat mu opioid receptor
SMILES,Ke [1],Emax [2],Activity [3],Emax [4],Activity [5],IC50 (Mu-type opioid receptor),IC50 [6],Ke [7],Selectivity ratio [8]
CCCC[C@@H](C(=O)N[C@H](Cc1cn(C(=O)OC(C)(C)C)c2ccccc12)C(=O)O)N(C)C(=O)[C@H](CC(=O)O)NC(=O)[C@H](Cc1ccccc1)NN[C@@H](Cc1ccccc1)C(=O)NCC(=O)N[C@H](C)C(=O)N[C@@H](Cc1ccc(O)cc1)C(=O)O,Partial agonist,130%,5%,120%,–,–,–,–,–
CCCC[C@@H](C(=O)N[C@@H](CC(=O)O)C(=O)N[C@@H](Cc1ccccc1)C(N)=O)N(C)C(=O)[C@H](Cc1c[nH]c2ccccc12)NC(=O)CNC(=O)[C@@H](Cc1ccccc1)NC(=O)[C@H](Cc1ccc(O)cc1)NC(=O)[C@@H](N)CC(=O)O,–,–,–,–,0%,220 nM,29 nM,66 nM,–
CCCC[C@H](NC(=O)[C@H](CC(=O)O)NC(=O)[C@H](Cc1ccccc1)NN[C@@H](Cc1ccccc1)C(=O)NCC(=O)N[C@H](C)C(=O)N[C@@H](Cc1ccc(O)cc1)C(=O)O)C(=O)N[C@H](Cc1cn(C(=O)OC23CC4CC(CC(C4)C2)C3)c2ccccc12)C(=O)O,–,103%,0%,25%,–,–,–,44 nM,430
